# KCNK3 block: human KCNK3 channel inhibition, primary screen; CHO-KCNK3 thallium flux, FluxOR fluorescence; stronger effect = lower value; O14649; actives 0.84% (n = 340,000); B-score at 10 µM; AID 602410;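 active = B-score under library mean minus 4 SD, starting fluorescence ratio at most library mean plus 5 SD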;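 also: more negative B-score means stronger inhibition of thallium flux through KCNK3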
# KCNQ1 act: potentiators or activators of human KCNQ1 potassium channel; P51787; CHO-K1 KCNQ1, thallium flux FluxOR fluorescence; stronger effect = higher value; B-score at 10 µM; actives 0.35% (n = 310,000); AID 2648;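 active = fluorescence ratio B-score, a plate-corrected score, at least three library SD, with initial intensity B-score within 5 SD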
#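 Assay system: CHO-K1 cells stably expressing KCNQ1. Medium: assay buffer for compound exposure, DMSO matched across wells. Timing: 37 °C overnight plating, 90-min dark dye load, 20-min compound pretreatment. Signal: kinetic FluxOR fluorescence, 10 s baseline plus 110 s post-stimulus.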
# Kir21 block: inhibitors of mouse Kir2.1 inward-rectifier potassium channel. P35561. HEK293-Kir2.1, FluxOR thallium flux fluorescence; stronger effect = lower value. B-score at 10 µM. actives 0.85% (n = 310,000);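 active = fluorescence ratio B-score at or below minus 3 SD of library scores, with starting-brightness B-score within 2 SD, cut at about -4.2 in these data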;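 also: channel flux triggered by added potassium and thallium sulfate stimulus; B-score of peak minus minimum fluorescence over baseline after thallium stimulus; more negative B-score means stronger Kir2.1 block with less thallium influx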
# KCNQ1 inh: human KCNQ1 channel inhibition | P51787 | CHO-K1 KCNQ1, FluxOR thallium flux fluorescence; stronger effect = higher value | B-score at 10 µM | actives 1.3% (n = 310,000) | AID 2642;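 active = compounds whose thallium flux B-score, printed positive for inhibition, exceeds three library SD while starting fluorescence stays within three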;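 also: channel opened by potassium depolarization with thallium stimulus after 20 min compound exposure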
# KCNK9 inh: blocks the human KCNK9 two-pore domain potassium channel; B-score at 10 µM; actives 1.2% (n = 310,000); Q9NPC2; HEK293 KCNK9, FluxOR thallium flux fluorescence; stronger effect = lower value; AID 488922;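 active = ratio B-score over 3 SD below the library mean, with starting fluorescence within 5 SD of its mean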;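 also: negative B-score means less thallium flux so channel inhibition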
# Target sequence (Q9NPC2 whole entry, looked up, the tested form may be a part): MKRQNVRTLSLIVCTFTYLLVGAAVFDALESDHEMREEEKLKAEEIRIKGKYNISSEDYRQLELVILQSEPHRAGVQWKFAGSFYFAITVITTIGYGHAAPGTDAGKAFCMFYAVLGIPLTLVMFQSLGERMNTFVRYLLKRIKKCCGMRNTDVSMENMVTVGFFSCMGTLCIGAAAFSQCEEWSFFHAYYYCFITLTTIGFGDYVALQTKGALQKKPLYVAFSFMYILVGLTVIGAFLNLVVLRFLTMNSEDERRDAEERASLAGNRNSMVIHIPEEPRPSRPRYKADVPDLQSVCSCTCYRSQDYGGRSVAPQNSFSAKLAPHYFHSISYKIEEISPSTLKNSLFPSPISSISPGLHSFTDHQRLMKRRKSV
# hERG rescue: compounds protecting human hERG from proarrhythmic drug block | Q12809 | CHO-hERG, FluxOR thallium flux, dofetilide IC70 present | activation (rescue from dofetilide block), less the hit threshold, % at 10 µM | actives 0.51% (n = 310,000) | AID 1511;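 active = activation above the mean of controls blocked by dofetilide plus 5 SD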;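 also: thallium influx through hERG after potassium depolarization seen as dye fluorescence rise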
# KCNQ1 inh valid: human KCNQ1 channel inhibition, validation assay; shares compounds with KCNQ1 inh; KCNQ1 cell line, FluxOR thallium flux fluorescence; inhibition, % at 10 µM; actives 93% (n = 1,600); AID 588353;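 active = primary screen active, with duplicate mean exceeding buffer control mean plus 3 SD of buffer wells, cut at about 28% in these data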;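 also: 0% = buffer control ratio and 100% = XE991 inhibitor control ratio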
# CHO Tl flux: KCNQ1 inhibitor counter-screen hit in parental CHO cells. shares compounds with KCNQ1 inh. parental CHO-K1, FluxOR thallium flux fluorescence ratio; stronger effect = lower value; zero means no signal rise above baseline. fluorescence ratio (Tl flux) at 10 µM. actives 21% (n = 1,600). AID 588366;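 active = mean of duplicate thallium-flux fluorescence ratios in parental host cells more than 5 SD below the buffer control mean, cut at about 0.38 in these data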;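 also: ratio is peak minus minimum fluorescence divided by baseline fluorescence; actives read low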
# KCNQ1 APC inh: confirmation of human KCNQ1 potassium channel inhibitors by electrophysiology; shares compounds with KCNQ1 inh; KCNQ1-CHO cells, automated patch clamp current; calls only at 10 µM; actives 20% (n = 490); AID 624120;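 active = KCNQ1 current drop exceeding 3 SD of negative control wells, seen in both duplicate runs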;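 also: steady state current during a 2 s step from -80 to +40 mV; negative values mean current inhibition and positive values mean potentiation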
# KCNQ2 inh: rat KCNQ2 inhibition in KCNQ1 inhibitor specificity screen; shares compounds with KCNQ1 inh; KCNQ2 cells, FluxOR thallium flux fluorescence; inhibition, % at 10 µM; actives 71% (n = 1,600); AID 651746;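 active = mean percent inhibition of the KCNQ2 thallium signal more than 5 SD above the buffer-only control wells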;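 also: KCNQ2 expressed in CHO cells; 0% = buffer control wells and 100% = XE-991 inhibitor control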
# KCNQ1-KCNE1 inh: KCNQ1 inhibitor that also blocks human KCNQ1/KCNE1 channel; shares compounds with KCNQ1 inh; KCNQ1/KCNE1 cells, FluxOR thallium flux fluorescence; inhibition, % at 10 µM; actives 77% (n = 1,600); AID 652147;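 active = mean percent inhibition of duplicate wells above the buffer-only control mean plus 3 SD of those controls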;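 also: 0% = buffer only wells and 100% = XE-991 inhibitor control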
# KCNK9 block conf: human KCNK9 inhibitor confirmation | shares compounds with KCNK9 inh | HEK293 KCNK9 cells, FluxOR thallium flux fluorescence | inhibition, % at 10 µM | actives 43% (n = 4,900) | AID 492992;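 active = thallium signal inhibited by more than 5 SD of the compound-free buffer control wells, on both duplicate plates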;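 also: 0% = assay buffer control wells without compound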
# Kir21 sel: mouse Kir2.1 off-target activity of KCNK9 modulators. Kir2.1 cells, FluxOR thallium flux fluorescence. AID 492993. actives 4% (n = 4,900). inhibition, % at 10 µM. shares compounds with KCNK9 inh;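 active = thallium signal drop more than 5 SD beyond the mean of the no-compound control wells, seen in both duplicate plates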;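 also: signal is fluorescence rise after thallium addition divided by baseline fluorescence; plate controls were assay buffer only for no effect and full block by chlorpromazine control for full effect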
# KCNK9 uninduced: non-induced cell nonspecific activity of KCNK9 modulators. shares compounds with KCNK9 inh. non-induced KCNK9-HEK293, FluxOR thallium flux. actives 40% (n = 4,900). AID 492997. inhibition, % at 10 µM;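 active = thallium signal drop beyond 5 SD of the untreated control mean, on both duplicate plates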;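 also: plate controls were buffer only IC0 wells for no effect and SID17386958 at its maximal inhibitory level for full effect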
# KCNK3 inh conf: confirmation of human KCNK3 two-pore domain potassium channel inhibitors; shares compounds with KCNK3 block; CHO-KCNK3 thallium flux, FluxOR fluorescence; 0% buffer, 100% carvedilol maximal block; ratio percent of control, % at 10 µM; actives 99% (n = 2,400); AID 651638;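 active = ratio percent of control, averaged over triplicates, above buffer control mean plus 5 SD, cut at about 64% in these data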;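 also: ratio is the fluorescence rise from min to max over baseline after thallium stimulus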
# KCNK3 noninduced: activity in cells without induced KCNK3 expression. shares compounds with KCNK3 block. non-induced KCNK3 parental cells, FluxOR thallium flux; stronger effect = lower value. thallium flux ratio (lower = more inhibition) at 10 µM. actives 40% (n = 2,400). AID 651747;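 active = thallium flux ratio, averaged over three wells, more than 5 SD below the buffer control mean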;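 also: host cells are CHO cells without KCNK3 induction; ratio is peak minus trough fluorescence over baseline then normalized to buffer controls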
# * hit, by the source's call; i = inactive; . = no result given. Hits are enriched below; roughly 3.7% of the tested compounds scored in any of these assays.
SMILES,KCNK3 block,KCNQ1 act,Kir21 block,KCNQ1 inh,KCNK9 inh,hERG rescue,KCNK9 block conf,Kir21 sel,KCNK9 uninduced,others
CC(C)(C)C(=O)N1Cc2cnnn2-c2ccccc2C1C#N (stereo not drawn),i,.,.,.,.,.,.,.,.,
COc1cc(CN2CCCC(C(=O)c3sccc3C)C2)cc(Cl)c1O (stereo not drawn),i,i,-1.59,i,i,-10.4,i,i,i,
Cc1cc(C(=O)OCC(=O)Nc2ccc(F)cc2F)c(C)n1C1CC1,i,.,.,.,.,.,.,.,.,
Cc1ccsc1C(=O)C1CCCN(Cc2cccc(-n3cccn3)c2)C1 (stereo not drawn),i,i,-0.33,i,i,-13.7,i,i,i,
CCCNC(=O)N1[C@H]2CC[C@@H]1C(C(=O)OC)=C(c1ccc(-c3ccccc3)c(F)c1)C2,i,.,.,.,.,.,.,.,.,
CCOc1ccc(-c2c(C)n(-c3ccc(OCC)cc3)c3[n+]2CCCCC3)cc1,i,i,-10.2*,9*,-10.4*,-17.8,43.5%*,33.0%*,i,
CCOC(=O)c1c(-n2c(C)cc(/C=C3/C(=O)NC(=O)N(CC)C3=O)c2C)sc2c1CCCC2,i,i,-0.58,i,i,-1.5,.,.,.,
O=C(CN1CC=C(c2ccccc2)CC1)Nc1cc(Cl)ccc1Cl,i,i,-0.13,i,i,-13.4,i,i,i,
Cc1ccccc1NS(=O)(=O)c1ccc(OCC(=O)N2CCN(C)CC2)cc1,i,i,-1.02,i,i,-8.8,i,i,i,
CC(C)n1c(=O)c(C=Nc2ccc(F)cc2)c(O)n(Cc2ccco2)c1=O,i,i,0.49,i,i,-5.5,i,i,i,
Cc1cccc(C(=O)Nc2ccc(Cl)cc2C(=O)c2ccccc2)c1,i,i,0.15,i,-8.44*,-10.0,32.5%*,i,31.0%*,
Cn1cc(C(O)CN2CCCCC2)c2ccccc21 (stereo not drawn),i,i,-0.16,i,i,-5.1,.,.,.,
Oc1ccccc1CN(CCc1ccccc1)Cc1ccccc1,-8.93*,i,-3.16,9*,-7.93*,-9.1,.,.,.,KCNQ1 inh valid=108.0*;CHO Tl flux=0.386;KCNQ1 APC inh=i;KCNQ2 inh=97.3%*;KCNQ1-KCNE1 inh=129.5%*;KCNK3 inh conf=120.0*;KCNK3 noninduced=0.135*
C[n+]1c(-c2ccccc2)cc(-c2ccc(O)cc2)cc1-c1ccccc1,i,i,-0.46,i,i,-23.3,.,.,.,
